Data on 2 molecules can be found in ChEMBL document CHEMBL1123397, “Antiarrhythmic activity of 17 beta-aminoestratrienes. Comparison of 3-ols and 3-acetates with the corresponding 3-(3-amino-2-hydroxypropyl) ethers” (1986).

The structures appear in SMILES notation. In brackets after ≈: the same amount, converted by molar mass. Activity calls are given as the source filed them. No cut-off for these calls is given here.

For test [1], the species on record is Cavia porcellus. The test is described as follows: Compound was tested for antiarrhythmic activity expressed as action potential height (AP) in guinea pig atria at 1(ug/mL) concentration. It is filed as functional, Heart. The essentials: (§1)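 Guinea pig left atria pinned in a recording chamber, superfused with carbogen-gassed Krebs solution at 35 ± 0.5 °C and electrically stimulated. Transmembrane action potentials were recorded with conventional microelectrodes, giving RMP, AP height, APD50, APD90 and maximum rate of depolarization. Values are mean ± SEM from n cells across five preparations.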

The species named for test [2] is Cavia porcellus. The test is described as follows: Compound was tested for antiarrhythmic activity expressed as action potential height (AP) in guinea pig atria at 2(ug/mL) concentration. It is filed as functional, Heart. The procedure, abridged: as §1
Test [3] is filed under the species Cavia porcellus. The experiment in a line: Compound was tested for antiarrhythmic activity (time taken to reach 50% repolarization) in guinea pig atria at 1(ug/mL) concentration. It is filed as functional, Heart. The procedure, abridged: as §1
The species entered for test [4] is Cavia porcellus. The test is described as follows: Compound was tested for antiarrhythmic activity (time taken to reach 50% repolarization) in guinea pig atria at 2(ug/mL) concentration. It is filed as functional, Heart. The procedure, abridged: as §1
The species named for test [5] is Cavia porcellus. The test is described as follows: Compound was tested for antiarrhythmic activity (time taken to reach 50% repolarization) in guinea pig atria at 4(ug/mL) concentration. It is filed as functional, Heart. The essentials: as §1
For test [6], the species on record is Cavia porcellus. The experiment in a line: Compound was tested for antiarrhythmic activity (time taken to reach 90% repolarization) in guinea pig atria at 1(ug/mL) concentration. The format is functional, Heart. The procedure, abridged: as §1
The species entered for test [7] is Cavia porcellus. The test is described as follows: Compound was tested for antiarrhythmic activity (time taken to reach 90% repolarization) in guinea pig atria at 2(ug/mL) concentration. The format is functional, Heart. The essentials:
as §1

The species named for test [8] is Cavia porcellus. The test is described as follows: Compound was tested for antiarrhythmic activity (time taken to reach 90% repolarization) in guinea pig atria at 4(ug/mL) concentration. It is filed as functional, Heart. The essentials:
as §1

The species named for test [9] is Cavia porcellus. The experiment in a line: Compound was tested for antiarrhythmic activity expressed as action potential height (AP) in guinea pig atria at 4(ug/mL) concentration. It is filed as functional, Heart. The procedure, abridged: as §1
The species entered for test [10] is Cavia porcellus. The test is described as follows: Compound was tested for antiarrhythmic activity (maximum rate of phase 0 depolarization- MRD) in guinea pig atria at 1(ug/mL) concentration. The format is functional, Heart. The procedure, abridged: as §1
The species entered for test [11] is Cavia porcellus. The experiment in a line: Compound was tested for antiarrhythmic activity (maximum rate of phase 0 depolarization- MRD) in guinea pig atria at 2(ug/mL) concentration. The format is functional, Heart. The procedure, abridged: as §1
The species entered for test [12] is Cavia porcellus. The experiment in a line: Compound was tested for antiarrhythmic activity (maximum rate of phase 0 depolarization- MRD) in guinea pig atria at 4(ug/mL) concentration. The format is functional, Heart. The procedure, abridged: as §1
Test [13] is filed under the species Cavia porcellus. The experiment in a line: Compound was tested for antiarrhythmic activity expressed as resting membrane potential (RMP) in guinea pig atria at 1(ug/mL) concentration. It is filed as functional. Conditions: Heart. The essentials:
as §1

The species entered for test [14] is Cavia porcellus. The test is described as follows: Compound was tested for antiarrhythmic activity expressed as resting membrane potential (RMP) in guinea pig atria at 2(ug/mL) concentration. The format is functional. The conditions noted are these: Heart. The procedure, abridged:
as §1

The species entered for test [15] is Cavia porcellus. The experiment in a line: Compound was tested for antiarrhythmic activity expressed as resting membrane potential (RMP) in guinea pig atria at 4(ug/mL) concentration. The format is functional. Conditions: Heart. The essentials:
as §1

The species entered for test [16] is Cavia porcellus. The experiment in a line: Concentration required to reduce maximum following frequencu (MFF) of isolated guinea pig atria by 25%. It is filed as functional. The essentials:
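Guinea pig left atria in an organ bath of Krebs solution at 35 °C, gassed with carbogen, electrically driven, isometric contractions recorded. Drugs added cumulatively; maximum following frequency determined 6 min after each concentration. Concentration reducing MFF by 25% (EC25) calculated from six preparations.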

Test [17] is filed under the species Mus musculus. The experiment in a line: ED 50 value against aconitine-induced arrhythmias in mice. It is filed as functional. The procedure, abridged: (§2)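 Anaesthetised mice were given test compound intraperitoneally, then aconitine intravenously to induce arrhythmia. At least three doses were tested in separate groups (n = 6-10). ED50 is the dose raising the arrhythmogenic aconitine dose 50% above the control requirement.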

Test [18] deals with Rattus norvegicus. The test is described as follows: Effect dose of compound that antagonized arrhythmias evoked by coronary artery ligation in the rat was measured at 0.05 mg/kg dose. It is filed as functional. The procedure, abridged: (§3)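 Male Wistar rats, anaesthetised and artificially ventilated, with left thoracotomy; silk suture under main left coronary artery. After stabilization, test drug or vehicle i.v.; 14 min later isoprenaline 10 μg/kg; 1 min after that the ligature was tightened and VF incidence recorded over 30 min. Carotid pressure and lead II ECG monitored continuously. 7-12 animals per group.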

Test [19] has as its system Rattus norvegicus. The test is described as follows: Compound was tested for antagonism of Ventricular Fibrilloflutter (VF) evoked by coronary artery ligation in the rat measured at 0.05 mg/kg dose. The format is functional, Heart. The essentials:
as §3

Test [20] deals with Rattus norvegicus. The experiment in a line: Compound was tested for antagonism of Ventricular Fibrilloflutter (VF) evoked by coronary artery ligation in the rat measured at 0.1 mg/kg dose. It is filed as functional, Heart. The essentials: as §3
The test system of test [21] is Rattus norvegicus. The experiment in a line: Compound was tested for antagonism of Ventricular Fibrilloflutter (VF) evoked by coronary artery ligation in the rat measured at 0.02 mg/kg dose. The format is functional, Heart. The procedure, abridged:
as §3

Test [22] is filed under the species Mus musculus. The test is described as follows: ED 50 value against aconitine-induced arrhythmias in mice; IA is Inactive. The format is functional, organism-based. The procedure, abridged: as §2
The test system of test [23] is Rattus norvegicus. The experiment in a line: Effective dose that antagonized arrhythmias evoked by coronary artery ligation in the rat was measured at 1.0 mg/kg dose. The format is functional.
Test [24] deals with Rattus norvegicus. The experiment in a line: Effect on heart rate after isoprenaline induced tachycardia in the anesthetized rat at 2 mg/kg dose. The format is functional. The procedure, abridged: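 Same ligation protocol in anaesthetised male Wistar rats. Heart rate was taken from the lead II ECG at three points: just before i.v. drug or vehicle, 14 min after it (just before isoprenaline 10 μg/kg), and 1 min after isoprenaline. Pre vs post rates and isoprenaline responses vs controls were compared by Student's t test. Mean ± SEM of 7-12 observations.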

Test [25] has as its system Rattus norvegicus. The test is described as follows: Effect on heart rate before isoprenaline induced tachycardia in the anesthetized rat at 2 mg/kg dose. The format is functional. The procedure, abridged:
(§4)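 Test drug or vehicle was given i.v., and isoprenaline (10 µg/kg) 14 min later. Heart rate was read from the lead II ECG just before drug, at 14 min (pre-isoprenaline) and 1 min after isoprenaline. Compared by Student's t test; 7–12 animals per group; mean ± SEM.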

For test [26], the system named is Rattus norvegicus. The test is described as follows: Effect on heart rate on 1 min post isoprenaline induced tachycardia in the anesthetized rat at 2.0 mg/kg dose. It is filed as functional. The procedure, abridged:
as §4

Test [27] relates to Rattus norvegicus. The test is described as follows: Antagonism of Ventricular Fibrilloflutter (VF) evoked by coronary artery ligation in the rat measured at 2 mg/kg dose. It is filed as functional, Heart. The procedure, abridged: as §3
Test [28] relates to Rattus norvegicus. The test is described as follows: Compound was tested for antagonism of arrhythmias evoked by coronary artery ligation in the rat measured at 1 mg/kg dose. It is filed as functional. The procedure, abridged:
as §3

Test [29] deals with Rattus norvegicus. The test is described as follows: Mean change in heart rate recorded 14 min after the administration of compound. The format is functional. The procedure, abridged: as §4
For test [30], the species on record is Rattus norvegicus. The experiment in a line: Maximum increase in heart rate evoked by isoprenaline. It is filed as functional. The procedure, abridged:
as §4

As a reminder, the EC25 is the point of the concentration-response curve where the effect stands at 25%. High values mean weaker potency, low ones greater potency. What is called ED50 is the dose that gives a 50% effect, or the effect in half of the subjects.

For the molecule `CNC1[C@H](O)C[C@H]2[C@@H]3CCc4cc(O)ccc4[C@H]3CC[C@]12C` (some centres not stated), the AP in the test filed under Cavia porcellus [1] is on record as 85.8 mV; in the test listed under Cavia porcellus [2], 86.3 mV; in the test filed under Cavia porcellus [9], 81.5 mV. Also, the APD50 in the test listed under Cavia porcellus [3] was found to be 49.2 ms; in the test filed under Cavia porcellus [4] it was 45.5 ms; in the test listed under Cavia porcellus [5] it was 44.5 ms. In addition, the APD90 in the test filed under Cavia porcellus [6] was determined as 83.6 ms; in the test filed under Cavia porcellus [7] it was 80.2 ms; in the test filed under Cavia porcellus [8], 80.6 ms. Moreover, the values for the MRD in the test listed under Cavia porcellus [10], in the test listed under Cavia porcellus [11] and in the test listed under Cavia porcellus [12] were 98.4 V s-1, 86.5 V s-1 and 62.4 V s-1, respectively. For the same molecule, the values for the RMP in the test filed under Cavia porcellus [13], in the test filed under Cavia porcellus [14] and in the test filed under Cavia porcellus [15] were 72.8 mV, 75.8 mV and 72.1 mV, respectively. Besides, the 25% effect level in the test listed under Cavia porcellus [16] (EC25) was put at 1.67 µg/mL (≈ 5.54 µM). The ED50 in the test filed under Mus musculus [17] is 5.9 mg/kg; with Rattus norvegicus [18] it was 0.04 mg/kg. For the same molecule, the values for the VF with Rattus norvegicus [19], with Rattus norvegicus [20] and with Rattus norvegicus [21] were 33%, 17% and 83%, respectively.
Regarding `CNC1[C@H](O)C[C@H]2[C@@H]3CCc4cc(OCC(O)CNC(C)(C)C)ccc4[C@H]3CC[C@]12C` (some centres not stated), the 25% effect concentration (EC25) in the test filed under Cavia porcellus [16] came to 38.6 µg/mL (≈ 89.6 µM). Moreover, in the test filed under Mus musculus [22], the ED50 result is “inactive”. Besides, the ED50 in the test on Rattus norvegicus [23] was 0.7 mg/kg. The VF with Rattus norvegicus [19] came to 67%; in the test on Rattus norvegicus [27], 0%; with Rattus norvegicus [28] it was 25%. In addition, the results for the Heart rate in the test on Rattus norvegicus [24], in the test with Rattus norvegicus [25] and in the test with Rattus norvegicus [26] were 294 beats min-1, 415 beats min-1 and 302 beats min-1, respectively. Also, the Change with Rattus norvegicus [29] is reported as -29.2%. The molecule also had an Increase in the test listed under Rattus norvegicus [30] of 3%.
